Experimental data: ChEMBL document CHEMBL1140161, “Structure-activity relationships in 1,4-benzodioxan-related compounds. 9. From 1,4-benzodioxane to 1,4-dioxane ring as a promising template of novel alpha1D-adrenoreceptor antagonists, 5-HT1A full agonists, and cytotoxic agents” (J Med Chem, 2008)
Calls of active or inactive are those of the source. No cut-off for these calls is given here.

Columns and labels:
[1] = target: T1, Alpha-1D adrenergic receptor (Homo sapiens, UniProt P25100); experiment: Displacement of [3H]prazosin from human cloned alpha1D adrenoceptor expressed in CHO cells; format: cell-based
T1 sequence (P25100 whole entry): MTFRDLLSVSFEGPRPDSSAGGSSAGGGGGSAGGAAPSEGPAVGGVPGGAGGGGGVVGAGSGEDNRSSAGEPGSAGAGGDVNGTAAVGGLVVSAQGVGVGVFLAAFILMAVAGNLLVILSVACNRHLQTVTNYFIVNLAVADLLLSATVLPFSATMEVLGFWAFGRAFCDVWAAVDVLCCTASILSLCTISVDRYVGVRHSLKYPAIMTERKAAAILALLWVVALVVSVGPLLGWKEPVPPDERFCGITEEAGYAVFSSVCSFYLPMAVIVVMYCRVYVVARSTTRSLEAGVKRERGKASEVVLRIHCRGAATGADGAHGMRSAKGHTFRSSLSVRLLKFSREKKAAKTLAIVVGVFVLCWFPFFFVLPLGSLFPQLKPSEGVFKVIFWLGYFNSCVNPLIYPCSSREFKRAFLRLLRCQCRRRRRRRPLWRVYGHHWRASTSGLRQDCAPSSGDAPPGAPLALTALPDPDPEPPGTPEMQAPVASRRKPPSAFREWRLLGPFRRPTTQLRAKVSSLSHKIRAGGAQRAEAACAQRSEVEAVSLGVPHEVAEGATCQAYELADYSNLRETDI
Procedure, shortened: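 [3H]prazosin binding to cloned human α1-adrenoceptor subtypes expressed in CHO cell membranes. Affinity reported as pKi for each subtype.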

PC-3 [2] = experiment: Cytotoxicity against human PC3 cells after 48 hrs by SRB assay; format: functional; details: for GI50 / TGI / CC50: PC-3, 48 h; for CC50: read-out: LC50 (the source's name)
Procedure, shortened: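 PC-3 human prostate cancer cells. Growth measured by sulforhodamine B staining following the NCI protocol. […] Values are means of quadruplicate determinations ± standard error (n = 5).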

[3] = target: T2, Alpha-1D adrenergic receptor (Rattus norvegicus) (UniProt P23944); experiment: Antagonist activity at Alpha-1D adrenoceptor in Wistar rat thoracic aorta assessed as inhibition of (-)-noradrenaline-induced contraction after 30 mins; format: functional, tissue-based
T2 sequence (whole entry): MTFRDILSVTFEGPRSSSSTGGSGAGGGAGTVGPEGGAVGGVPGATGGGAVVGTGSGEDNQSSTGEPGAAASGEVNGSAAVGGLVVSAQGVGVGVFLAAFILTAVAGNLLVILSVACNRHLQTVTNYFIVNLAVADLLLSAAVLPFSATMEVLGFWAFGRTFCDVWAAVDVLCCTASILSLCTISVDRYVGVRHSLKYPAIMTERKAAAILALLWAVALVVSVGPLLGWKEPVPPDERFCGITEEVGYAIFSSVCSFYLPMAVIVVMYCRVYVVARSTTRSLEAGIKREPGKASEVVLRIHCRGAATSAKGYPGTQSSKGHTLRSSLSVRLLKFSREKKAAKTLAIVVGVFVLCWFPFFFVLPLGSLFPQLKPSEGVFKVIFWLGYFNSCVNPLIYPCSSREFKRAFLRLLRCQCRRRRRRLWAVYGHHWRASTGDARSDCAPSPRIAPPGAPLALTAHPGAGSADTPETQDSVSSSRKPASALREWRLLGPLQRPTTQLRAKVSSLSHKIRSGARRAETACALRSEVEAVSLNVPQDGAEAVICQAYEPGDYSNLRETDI

[4] = target: T3, 5-hydroxytryptamine receptor 1A (Homo sapiens) (UniProt P08908); experiment: Agonist activity at human cloned 5HT1A receptor expressed in HeLa cell membrane assessed as stimulation of [35S]GTPgammaS binding relative to 5-hydroxytryptamine; format: functional, cell membranes
T3 sequence (whole entry): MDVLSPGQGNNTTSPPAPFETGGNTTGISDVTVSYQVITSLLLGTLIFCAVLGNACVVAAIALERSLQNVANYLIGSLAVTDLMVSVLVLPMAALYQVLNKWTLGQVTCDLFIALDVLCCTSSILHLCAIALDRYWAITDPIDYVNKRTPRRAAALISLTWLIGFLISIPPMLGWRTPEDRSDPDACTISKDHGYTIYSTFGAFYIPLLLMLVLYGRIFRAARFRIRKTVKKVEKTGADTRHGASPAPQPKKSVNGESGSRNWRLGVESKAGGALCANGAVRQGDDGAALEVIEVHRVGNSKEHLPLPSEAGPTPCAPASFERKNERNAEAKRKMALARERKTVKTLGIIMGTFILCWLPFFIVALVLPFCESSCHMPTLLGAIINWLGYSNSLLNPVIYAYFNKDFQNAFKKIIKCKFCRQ
Procedure, shortened: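 Activation measured as [35S]GTPγS binding in membranes from HeLa cells expressing cloned human 5-HT1A receptor. pD2 is the negative log of agonist concentration giving 50% of maximal stimulation, from two to three experiments agreeing within 20%. Efficacy is given relative to 5-HT.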

PC-3 [5] = experiment: Induction of apoptosis in human PC3 cells assessed as translocation of phosphatidylserine at 50 uM after 48 hrs by annexin V-FITC staining and cytofluorimetric analysis; format: functional
Procedure, shortened: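 PC-3 prostate cancer cells exposed to compound for 48 h, then stained with annexin V-FITC to detect externalized phosphatidylserine. Read-out by flow cytometry as mean fluorescence intensity (MFI), against untreated and vehicle-treated cells.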

[6] = target: T3, 5-hydroxytryptamine receptor 1A (Homo sapiens); experiment: Agonist activity at human cloned 5HT1A receptor expressed in human HeLa cell membrane assessed as stimulation of [35S]GTPgammaS binding; format: functional, cell membranes
Procedure, shortened: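 Membranes from HeLa cells expressing cloned human 5-HT1A receptor; agonist-stimulated [35S]GTPγS binding measured. pD2 is the negative log of the agonist concentration giving 50% of maximal [35S]GTPγS binding stimulation; values from two to three experiments.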

Row | SMILES | Ki [1] [µM] | GI50 (PC-3 [2]) [µM] | TGI (PC-3 [2]) [µM] | CC50 (PC-3 [2]) [µM] | pKb [3] | %max [4] | Flu intensity (PC-3 [5]) | pD2 [6] | Activity (PC-3 [2])
1 | COc1ccccc1OCCNC[C@@H]1COC(c2ccccc2)(c2ccccc2)CO1 | 0.102 | 7.8 | 16.1 | 35.8 | 7.71 | – | – | – | –
2 | COc1cccc(OC)c1OCCNC[C@@H]1COC(c2ccccc2)(c2ccccc2)CO1 | 0.17 | 19.9 | 31.6 | 40 | 7.38 | – | – | – | –
3 | c1ccc(OCCNC[C@@H]2COCC(c3ccccc3)(c3ccccc3)O2)cc1 | 0.00363 | 1 | 3.9 | 6.2 | 7.6 | 77.1 | 76.98 | 9.11 | –
4 | COc1ccccc1OCCNC[C@@H]1COCC(c2ccccc2)(c2ccccc2)O1 | 0.00115 | 6.3 | 15.4 | 35.1 | 8.32 | 81.5 | – | 9.4 | –
5 | COc1cccc(OC)c1OCCNC[C@@H]1COCC(c2ccccc2)(c2ccccc2)O1 | 0.0661 | 25.1 | 31.6 | 35 | 7.22 | 106 | – | 8.28 | –
6 | c1ccc(OCCNC[C@@H]2COC(c3ccccc3)(c3ccccc3)CO2)cc1 | 0.126 | 9.9 | 19.4 | 45.2 | 7.19 | – | – | – | –
7 | c1ccc(OCCNC[C@@H]2CO[C@H](c3ccccc3)CO2)cc1 (relative stereo) | 0.355 | 190 | 239 | > 300 | 7.05 | – | – | – | –
8 | COc1ccccc1OCCNC[C@@H]1COC[C@H](c2ccccc2)O1 (relative stereo) | 0.0437 | 79 | 158 | 251 | 7.2 | 78.1 | – | – | –
9 | c1ccc(OCCNC[C@@H]2COC[C@@H](c3ccccc3)O2)cc1 (relative stereo) | 0.155 | 158 | 223 | > 300 | 6.38 | – | – | – | –
10 | COc1cccc(OC)c1OCCNC[C@@H]1CO[C@H](c2ccccc2)CO1 (relative stereo) | > 1 | 199 | 251 | > 300 | 6.08 | – | – | – | –
11 | c1ccc(OCCNC[C@@H]2COC[C@H](c3ccccc3)O2)cc1 (relative stereo) | 0.0724 | 158 | 223 | 281 | 6.77 | – | – | – | –
12 | COc1ccccc1OCCNC[C@@H]1COC[C@@H](c2ccccc2)O1 (relative stereo) | 0.0316 | 199 | 251 | > 300 | 7.83 | – | – | – | –
13 | COc1cccc(OC)c1OCCNC[C@@H]1COC[C@@H](c2ccccc2)O1 (relative stereo) | > 1 | 112 | 199 | 288 | 7.11 | – | – | – | –
14 | COc1cccc(OC)c1OCCNC[C@@H]1COC[C@H](c2ccccc2)O1 (relative stereo) | > 1 | 79.4 | 178 | 282 | 6.55 | – | – | – | –
15 | COc1cccc(OC)c1OCCNC[C@@H]1CO[C@@H](c2ccccc2)CO1 (relative stereo) | > 1 | 29 | – | – | 7.26 | – | – | – | inactive
16 | COc1ccccc1OCCNC[C@@H]1CO[C@@H](c2ccccc2)CO1 (relative stereo) | 0.0977 | 30.1 | – | – | 7.48 | – | – | – | inactive
17 | COc1ccccc1OCCNC[C@@H]1CO[C@H](c2ccccc2)CO1 (relative stereo) | 0.0162 | 199 | 251 | > 300 | 6.84 | 85.5 | – | 7.88 | –
18 | c1ccc(OCCNC[C@@H]2CO[C@@H](c3ccccc3)CO2)cc1 (relative stereo) | > 1 | 177 | 252 | > 300 | 6.56 | – | – | – | –
